We go through five compounds from ChEMBL document CHEMBL1124965, “Synthesis and dopamine agonist properties of (+-)-trans-3,4,4a,10b-tetrahydro-4-propyl-2H,5H-[1]benzopyrano [4,3-b]-1,4-oxazin-9-ol and its enantiomers” (J Med Chem, 1990).

pIC50: −log10 of the molar value.

Test [1] deals with Rattus norvegicus. Briefly: Inhibition of gamma-butyrolactone-stimulated DOPA synthesis in the corpus striatum of rats (30 mg/kg administered intraperitoneally). The class given is functional. The method, boiled down: (§1)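 Male Long-Evans rats dosed 30 min before GBL (750 mg/kg ip) plus decarboxylase inhibitor NSD 1015 (100 mg/kg ip); killed 30 min later. Striatal DOPA measured by HPLC with electrochemical detection. Expressed as percentage reversal versus GBL/NSD 1015-treated animals; N = 4–5.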

Test [2] relates to Rattus norvegicus. Briefly: Inhibition of dopamine neuronal firing activity in the rat substantia nigra DA neutrons (2.2 mg/kg administered intraperitoneally). Type of test: functional. The method in brief: (§2)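 Chloral hydrate-anesthetized rats; zona compacta DA cells recorded, identified by waveform and firing pattern, site confirmed histologically. Drug given ip via indwelling catheter. Baseline is the mean of the 2 min before injection; effect is the mean over the 1-min period of maximal inhibition; percent decrease, N = 3–4 cells.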

Test [3] concerns Rattus norvegicus. Briefly: Reversal of reserpine-induced depression in rat (dose administered subcutaneously) Values generated from three doses;5-10 rats were used per dose. The note with it: sc. The class given is functional. The method in brief:
(§3)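 Rats pretreated with reserpine 5 mg/kg 24 h before testing; drug given sc and reversal of spontaneous locomotor inhibition measured; ED50 derived from three doses with 5–10 rats per dose.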

Test [4] relates to Rattus norvegicus. Briefly: Inhibition of gamma-butyrolactone-stimulated DOPA synthesis in the corpus striatum of rats (dose administered subcutaneously). Type of test: functional. Conditions: sc. The method, boiled down: as §1
The subject of test [5] is Rattus norvegicus. Briefly: Inhibition of locomotor activity (LMA) in rats generated from four doses of 5-12 animals per dose (dose administered subcutaneously). Conditions: sc.
The test system of another test is Mus musculus. Briefly: Inhibition of locomotor activity (LMA) in mice by the compound administered intraperitoneally. Type of test: functional. The method in brief: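 Spontaneous exploratory locomotor activity in mice after ip dosing; ED50 derived from four doses with at least three animals per dose.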
Test [6] concerns Rattus norvegicus. Briefly: Inhibition of locomotor activity (LMA) in rats generated from four doses of 5-12 animals per dose (dose administered po).
The species named for test [7] is Rattus norvegicus. Briefly: Inhibition of gamma-butyrolactone-stimulated DOPA synthesis in the corpus striatum of rats. The class given is functional. The method in brief:
as §1

Test [8] has as its target T1, D(2) dopamine receptor (Rattus norvegicus, UniProt P61169). Briefly: Affinity for [3H]N-propylnorapomorphine (NPA) Dopamine receptor D2.
Test [9] addresses T1, D(2) dopamine receptor. Briefly: Concentration inhibiting specific binding of [3H]haloperidol to Dopamine receptor D2 from rat striatal brain.
In test [10] the test system is Rattus norvegicus. Briefly: Reversal of reserpine-induced depression in rat (dose administered subcutaneously). The class given is functional. The note with it: sc. The method, boiled down:
as §3

In test [11] the test system is Rattus norvegicus. Briefly: Reversal of reserpine-induced depression in rat (dose administered subcutaneously) Values generated from three doses; 5-10 rats were used per dose. The note with it: sc.
Test [12] has as its system Rattus norvegicus. Briefly: Inhibition of dopamine neuronal firing activity in the rat substantia nigra DA neutrons (0.25 mg/kg administered intraperitoneally). Type of test: functional. The method, boiled down: as §2
Test [13] deals with Rattus norvegicus. Briefly: Inhibition of gamma-butyrolactone-stimulated DOPA synthesis in the corpus striatum of rats (2 mg/kg administered intraperitoneally). The class given is functional. The method, boiled down: as §1
The mark [14] stands for this setting: Mus musculus, ip, read-out: ED50.

T1 sequence (P61169 whole entry): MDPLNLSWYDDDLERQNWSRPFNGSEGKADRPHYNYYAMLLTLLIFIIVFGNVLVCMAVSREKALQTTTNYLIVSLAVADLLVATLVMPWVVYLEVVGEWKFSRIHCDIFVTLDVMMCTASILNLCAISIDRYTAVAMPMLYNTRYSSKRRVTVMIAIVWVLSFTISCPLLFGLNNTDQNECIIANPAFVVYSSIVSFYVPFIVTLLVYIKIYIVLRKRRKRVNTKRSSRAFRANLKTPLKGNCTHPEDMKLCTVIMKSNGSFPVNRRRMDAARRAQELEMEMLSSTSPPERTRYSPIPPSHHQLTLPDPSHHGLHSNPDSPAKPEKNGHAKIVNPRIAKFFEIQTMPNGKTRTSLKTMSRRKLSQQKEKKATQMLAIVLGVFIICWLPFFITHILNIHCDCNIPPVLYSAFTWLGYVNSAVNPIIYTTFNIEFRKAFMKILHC

Broadly, the ED50 is the dose that gives a 50% effect, or the effect in half of the subjects. Turning to `CCCN(CCC)C1COc2ccc(O)cc2C1` (stereo not given), the “Percent reversal of GBL-stimulated DOPA synthesis” value (“Percent reversal” below) in the test with Rattus norvegicus [1] turned out to be 100%. In the test on Rattus norvegicus [2], this compound gave a Decrease of 100%. The ED50 with Rattus norvegicus [3] was found to be 13.4 mg/kg; in the test with Rattus norvegicus [4], 0.04 mg/kg; with Rattus norvegicus [5] it was 0.17 mg/kg; in the test with Mus musculus (setting [14]), 11.3 mg/kg.
For orientation: pIC50 means the IC50 on a negative log10 scale, so that one unit is a factor of ten. Low values mean a large IC50, high ones a small IC50. Regarding `CCCN1CCO[C@@H]2c3cc(O)ccc3OC[C@H]21`, in the test with Rattus norvegicus [1], the “Percent reversal” value worked out at 88.4%. Also, the ED50 in the test with Rattus norvegicus [6] came to 5.8 mg/kg; in the test with Rattus norvegicus [4], 0.03 mg/kg; with Rattus norvegicus [5], 0.03 mg/kg; in the test on Mus musculus, 5.4 mg/kg; in the test on Rattus norvegicus [10], 6.25 mg/kg. The compound also registered a Dose in the test filed under Rattus norvegicus [7] of 100%. For the same compound, the Decrease in the test on Rattus norvegicus [2] was 100%. The values for the pIC50 against D(2) dopamine receptor [8] and at D(2) dopamine receptor [9] were 6.91 and 6.39, respectively.
`CCCN1CCO[C@H]2c3cc(O)ccc3OC[C@@H]21`: the “Percent reversal” value in the test with Rattus norvegicus [1] is on record as 0%. In the test on Rattus norvegicus [2], this compound came in with a Decrease of 9%. Besides, at D(2) dopamine receptor [9], the pIC50 was less than 4.00. Also, in the test on Mus musculus (setting [14]), the ED50 is more than 30 mg/kg.
In the case of `CCCN1CCO[C@@H]2c3cc(O)ccc3OC[C@H]21` (racemic), the “Percent reversal” value in the test on Rattus norvegicus [1] stood at 61.8%. The Decrease in the test on Rattus norvegicus [2] worked out at 99%. The compound further gave a pIC50 on D(2) dopamine receptor [9] of 6.05. Further, the ED50 in the test on Mus musculus was 11 mg/kg.
Regarding `CN1CCc2cccc3c2[C@H]1Cc1ccc(O)c(O)c1-3` [APOMORPHINE], the ED50 in the test on Rattus norvegicus [11] amounted to 0.096 mg/kg; with Rattus norvegicus [4], 0.06 mg/kg; in the test on Rattus norvegicus [5], 0.021 mg/kg; in the test on Mus musculus (setting [14]), 0.3 mg/kg. This compound also displayed a Decrease with Rattus norvegicus [12] of 100%. The same compound displayed an Increase with Rattus norvegicus [13] of 100%.
